Bioassay records (PubChem BioAssay)
An excerpt weighted towards active compounds, which were near 4.8% of everything screened.
APP 5UTR inh – APP translation inhibition | SH-SY5Y APP 5'UTR-luciferase reporter, luminescence | inhibition, % at 2 µM | actives 0.82% (n = 190,000) | AID 1285;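 active = inhibition above a set limit, derived from the sample mean plus 3 SD, cut at about 45% in these data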
NF-kB neuron act – NF-kB expression increase, human neuronal cells. NF-kB reporter expression; hits give high values. fold change at 12.5 µM. actives 1.6% (n = 190,000); in the data active = fold change above about 3.3
FLuc inh counter – Photinus pyralis luciferase inhibition counter-screen. AID 1006. ATPLite firefly luciferase biochemical luminescence, 10 min. inhibition, % at 10 µM. actives 1.5% (n = 200,000). P08659;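 active = inhibition above about 50% when tested at 10 µM, limit read from the data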
Target sequence (P08659 whole entry, looked up): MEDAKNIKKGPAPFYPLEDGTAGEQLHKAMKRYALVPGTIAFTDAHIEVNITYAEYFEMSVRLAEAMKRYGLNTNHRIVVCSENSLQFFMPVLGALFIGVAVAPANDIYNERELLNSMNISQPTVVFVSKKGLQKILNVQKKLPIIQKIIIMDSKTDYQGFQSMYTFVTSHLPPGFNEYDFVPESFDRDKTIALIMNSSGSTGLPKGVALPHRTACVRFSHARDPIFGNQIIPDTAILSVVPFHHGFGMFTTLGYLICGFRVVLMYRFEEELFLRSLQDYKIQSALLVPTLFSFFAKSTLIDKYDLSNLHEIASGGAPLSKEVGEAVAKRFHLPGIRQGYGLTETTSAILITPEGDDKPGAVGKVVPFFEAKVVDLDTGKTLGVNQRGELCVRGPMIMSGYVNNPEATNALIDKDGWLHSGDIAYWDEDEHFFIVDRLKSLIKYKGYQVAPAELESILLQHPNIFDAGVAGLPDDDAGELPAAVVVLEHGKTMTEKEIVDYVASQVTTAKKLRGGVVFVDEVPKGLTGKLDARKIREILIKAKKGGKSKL
FLuc stim CS – firefly luciferase counter-screen for stimulation assays | ATPlite luciferase biochemical, luminescence, 10 min; 0 = ATP-free wells, 1 = DMSO control | activation factor at 10 µM | 200,000 tested, under 10 active;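 active = luciferase activation factor, scaled between plate controls, of at least 2 with compound at 10 µM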
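Material: Luciferase/luciferin reagent mix; Doses: test compounds dosed from 2 mM stocks in 100% DMSO; Schedule: 10 min incubation after luciferase reagent addition, room temperature; Measured by: luminescence from luciferase reaction; Read-out: luminescence gain marking luciferase activators.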
STAT1 activator – STAT1 signaling activation. NIH 3T3 STAT1-luciferase reporter, IFN-gamma, luminescence; 100% = IFN-gamma alone, no compound. activation (% of control), % at 5.5 µM. actives 2.6% (n = 200,000);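 active = activation above the screen-wide mean activation plus 3 SD, cut at about 130% in these data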;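 note: raw ratio to IFN-gamma control signal so 100% means no change and 0% no light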
APP 5'UTR act – APP 5'UTR luciferase reporter activation. SH-SY5Y APP 5'UTR luciferase reporter, luminescence; zero percent = DMSO vehicle wells. activation, % at 2 µM. actives 1% (n = 190,000). AID 1276;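 active = activation above a set limit, based on mean plus 3 SD of controls, cut at about 140% in these data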
Numbers without * were called inactive; / = no result shown.

SMILES	APP 5UTR inh	NF-kB neuron act	FLuc inh counter	FLuc stim CS	STAT1 activator	APP 5'UTR act
Cc1cc(C)c2c(N)c(-c3nc4ccccc4[nH]3)sc2n1	-142	2.7	-10	1.1	114	142*
CCOC(=O)c1cnc(SCC(=O)c2ccc(Cl)cc2)nc1N	-11	1.2	-8	1.1	98	11
COc1ccc(/C=C/CN2CCN(CC(C)C)C(CCO)C2)cc1 (stereo not given)	-2	1.2	0	1	112	2
O=c1cc(-c2ccccc2)nc2nc(-c3ccco3)[nH]n12	-11	1.2	72*	0.3	91	11
CCn1c(-c2ccc(F)cc2)cnc1SCC(=O)N1CCCCC1C (stereo not given)	-69	2.9	6	0.9	132*	69
CCC(CC)NC(=O)Cc1ccc(F)cc1	-12	1	1	1	99	12
O=C(CN1CCN(Cc2ccccc2F)C1=O)NCCc1ccc(Cl)cc1	-9	0.97	-5	1.1	104	9
Cc1ccc(C(=O)Nc2ccc(N3CCOCC3)cc2)cc1	-66	1.8	28	0.7	125	66
O=C(O)c1cn(Cc2ccccn2)c(=O)c2ccccc12	-152	0.94	2	1	109	152*
O=C(NC(=S)NC1CCCCCC1)c1cncc(Br)c1	-23	2.1	1	1	141*	23
COc1ccc(C(=O)CSc2nc3ccc([N+](=O)[O-])cc3[nH]2)cc1	1	1.1	-5	1	97	-1
Cc1cc(O)c(/C=N/Nc2ccccc2)c(=O)o1	13	1.3	51*	0.5	88	-13
Cc1ccc(O)c(NC(=O)CCC2CCCCC2)c1	-64	4.1*	40	0.6	112	64
O=C(O)/C=C/c1ccc(S(=O)(=O)Nc2ccc(C(=O)NCC(=O)O)cc2)cc1	-10	1.1	-6	1.1	101	10
Cn1cccc1CNC(=O)Nc1ccc(Cl)c(Cl)c1	/	1.1	-3	1	135*	/
CCOc1ccc(NC(=S)Nc2ccc(OCC)cc2)cc1	0	0.92	-4	1	97	0
Cc1ccc(Oc2ccc(Oc3ccc(C)cc3)nn2)cc1	-11	1.6	-2	1	100	11
C/C(=N\NC(=O)c1cccs1)c1ccc2c(c1)OCO2	-29	2	12	0.9	123	29
Cc1sc(NC(=O)Nc2ccccc2)c(C(N)=O)c1C	-66	2.9	38	0.6	139*	66
COc1ccc2c(c1)CCc1c(C(=O)N3CCCCCC3)noc1-2	-130	3.4*	12	0.9	136*	130
Cc1c(Cl)c([N+](=O)[O-])nn1Cc1ccc(C(=O)Nc2ccc(Cl)cn2)o1	8	1.1	-12	1.1	95	-8
Cc1ccc(N=Cc2c(O)[nH]c3ccccc23)c([N+](=O)[O-])c1	-160	1	12	0.9	131*	160*
O=S(=O)(c1cnc[nH]1)N1CCc2ccccc21	-13	0.83	0	1	96	13
CS(=O)(=O)c1ccc2nc(NC(=O)c3ccc(S(=O)(=O)NCC4CCCO4)cc3)sc2c1 (stereo not given)	-1	0.9	-5	1.1	96	1
O=C(/C=C/c1ccccc1)c1ccccc1	-11	1.5	47	0.5	112	11
SMILES	APP 5UTR inh	NF-kB neuron act	FLuc inh counter	FLuc stim CS	STAT1 activator	APP 5'UTR act
COc1ccc(-c2nc(C3CCCCC3)no2)cc1OC	-71	2	-2	1	134*	71
Cc1ccc(C2=NN3C(C(=O)c4ccccc4)Oc4ccccc4C3C2)cc1 (stereo not given)	-20	1.1	-9	1.1	99	20
Cc1ccccc1C(=O)N/N=C1\SCC(=O)N1Cc1ccco1	16	0.98	-3	1	95	-16
Cc1ccccc1OCc1nc2c3cnn(C)c3ncn2n1	15	2.5	4	1	141*	-15
Cc1ccccc1-c1nnc(-c2ccccc2)o1	-138	4.2*	35	0.6	131*	138*
COc1ccc(S(=O)(=O)NCc2ccco2)cc1N(C)S(=O)(=O)c1ccccc1	-6	/	-4	1	92	6
Cc1ccc2nsnc2c1NS(=O)(=O)c1c(C)ccc2nsnc12	-11	1.1	-4	1	102	11
O=C(Nc1ccc2c(c1)OCCO2)c1ccc(Br)o1	-136	4.9*	82*	0.2	125	136*
N/C(=N\OC(=O)CCC1CCCC1)c1cccnc1	-10	1.5	74*	0.3	100	10
O=[N+]([O-])c1ccc(C2=Nc3cc(Cl)ccc3OC2)cc1	-21	1.3	-7	1.1	122	21
O=C(c1ccco1)N1CCN(CCCCOc2ccc(F)cc2)CC1	-1	1.2	-2	1	102	1
Cc1c(C(=O)Nc2nc3ccccc3[nH]2)oc2ccc(Br)cc12	-40	1.1	24	0.8	114	40
O=C(Nc1cccnc1)c1cc(-c2ccc(Br)cc2)on1	-2	2.3	27	0.7	111	2
Clc1nc(CN2CCCCC2)nc2sc3c(c12)CCCC3	-10	3.6*	-7	1.1	105	10
CN(C(=O)Nc1ccc(Cl)cc1Cl)C1CCCC1	-42	2	16	0.8	135*	42
CN(Cc1ccc(F)cc1)C(=O)COc1ccccc1-c1ccccc1	-10	0.83	-4	1	96	10
c1ccc(COc2ccc(OCCCN3CCCC3)cc2)cc1	-99	2	58*	0.4	104	99
N#CCCN(C(=O)Nc1ccc(Cl)c(Cl)c1)c1ccccc1	-9	0.87	-2	1	97	9
c1ccc(SCc2nc(-c3ccncc3)no2)cc1	-12	1.9	7	0.9	129*	11
O=C(Nc1ccc(N2CCCC2)cc1)c1ccccc1F	-137	1.9	71*	0.3	149*	137*
CCOC(=O)c1cnc(SCc2ccc(C)cc2)nc1N	-18	2.2	-8	1.1	140*	18
